Screening results deposited in PubChem by Sanford-Burnham Center for Chemical Genomics.
In the library only some 2.9% were active in any assay of this set; here they are far more common.
SENP6 inh: inhibitors of human SENP6 protease | Q9GZR1 | Recombinant SENP6 catalytic domain, aminoluciferin luminescence | inhibition, % at 10 µM | actives 1.8% (n = 330,000) | AID 2599;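 active = inhibition above about 50% at the single tested dose, limit read from the data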
SENP8 block-1: blocks the human protease SENP8 | purified SENP8, Z-RLRGG-aminoluciferin cleavage, luminescence | inhibition, % at 10 µM | actives 1.2% (n = 330,000) | Q96LD8 | AID 2540; in the data active = inhibition above about 50%
SENP8 block-2: blocks human SENP8 cleavage of Nedd8 substrate; actives 0.64% (n = 360,000); Q96LD8; recombinant SENP8, Nedd8 substrate fluorescence; inhibition, % at 20 µM; in the data active = inhibition mostly above about 40%, no sharp cut-off; inactive = mostly below about 27%
SENP7 block: blocks the human protease SENP7; actives 1.5% (n = 330,000); inhibition, % at 5 µM; Q9BQF6; recombinant SENP7, Z-RLRGG-aminoluciferin luminescence, 40 min;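 active = inhibition above about 50% at the single test dose, limit read from the data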
SENP1 inh: SENP1 (human) catalytic domain inhibition. inhibition, % at 10 µM. actives 0.21% (n = 360,000). Q9P0U3. recombinant SENP1 catalytic domain, CyPet-SUMO1-YPet FRET cleavage;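 active = inhibition at least 30% at 10 µM, raw YFP signal under a set limit, fluorescence ratio 0.5 to 1.5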
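material = recombinant human SENP1 catalytic domain, His6-tagged | quantity = 20 pM enzyme | reagent = 25 nM SUMO1 FRET substrate | compound dosing = 10 µM single point, 0.5% DMSO | timing = 50 min enzyme reaction, room temperature, light-protected | detection = FRET, CFP and YFP emission | control set = no-enzyme low, enzyme-DMSO high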
Apaf-1 inh: human Apaf-1 inhibition; O14727; reconstituted apoptosome caspase-3 activity, DEVD-Rh110 fluorescence; inhibition, % at 20 µM; actives 0.71% (n = 330,000); active = inhibition of at least 40% at 20 µM
Target sequence (O14727 whole entry, looked up): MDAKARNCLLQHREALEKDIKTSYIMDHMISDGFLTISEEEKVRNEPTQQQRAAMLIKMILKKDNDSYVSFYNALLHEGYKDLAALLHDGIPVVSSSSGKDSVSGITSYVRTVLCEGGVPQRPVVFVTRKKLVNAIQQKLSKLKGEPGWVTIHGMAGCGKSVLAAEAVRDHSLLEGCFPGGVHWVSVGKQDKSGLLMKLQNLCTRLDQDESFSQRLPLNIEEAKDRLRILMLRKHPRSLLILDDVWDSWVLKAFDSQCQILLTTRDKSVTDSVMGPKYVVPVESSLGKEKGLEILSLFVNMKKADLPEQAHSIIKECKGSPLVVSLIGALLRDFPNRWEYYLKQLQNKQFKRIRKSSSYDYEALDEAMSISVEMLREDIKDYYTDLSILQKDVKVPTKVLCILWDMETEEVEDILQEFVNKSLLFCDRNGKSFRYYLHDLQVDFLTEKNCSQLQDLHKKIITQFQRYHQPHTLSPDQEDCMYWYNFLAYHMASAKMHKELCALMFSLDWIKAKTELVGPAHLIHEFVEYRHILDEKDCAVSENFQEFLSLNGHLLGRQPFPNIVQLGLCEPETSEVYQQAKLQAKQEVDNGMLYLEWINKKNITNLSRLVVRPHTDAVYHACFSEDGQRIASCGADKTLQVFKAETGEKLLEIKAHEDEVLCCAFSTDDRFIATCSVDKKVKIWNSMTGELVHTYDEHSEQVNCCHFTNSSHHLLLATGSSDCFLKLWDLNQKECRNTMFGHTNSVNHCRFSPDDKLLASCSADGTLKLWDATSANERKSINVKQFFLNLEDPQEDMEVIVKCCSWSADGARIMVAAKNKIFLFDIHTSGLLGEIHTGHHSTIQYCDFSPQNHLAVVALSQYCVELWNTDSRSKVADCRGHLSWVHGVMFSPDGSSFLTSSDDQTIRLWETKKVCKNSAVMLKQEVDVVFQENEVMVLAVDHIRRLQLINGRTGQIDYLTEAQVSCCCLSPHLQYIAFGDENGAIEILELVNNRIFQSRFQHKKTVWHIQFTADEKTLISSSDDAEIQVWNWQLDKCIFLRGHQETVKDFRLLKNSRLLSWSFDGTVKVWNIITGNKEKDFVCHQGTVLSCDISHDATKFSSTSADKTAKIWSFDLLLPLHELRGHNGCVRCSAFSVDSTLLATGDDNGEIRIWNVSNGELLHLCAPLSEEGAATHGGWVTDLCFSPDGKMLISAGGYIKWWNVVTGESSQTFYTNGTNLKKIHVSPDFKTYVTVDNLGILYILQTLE
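Material: biochemical Apaf-1 apoptosome reconstitution. Medium: Hepes buffer, pH 7.5. Also added: cytochrome c activation, bis-DEVD rhodamine 110 substrate. Timing: 30 min compound preincubation, 50 min activation, room temperature. Measured by: rhodamine 110 fluorescence at Ex 480/Em 540 nm.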
SENP8 conf: human SENP8 inhibition, confirmed. shares compounds with SENP7 block. Recombinant SENP8, Z-RLRGG-aminoluciferin luminescence, 60 min. inhibition, % at 12.5 µM. actives 40% (n = 6,200);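 active = mean inhibition across replicates above about 50%, limit read from the data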
SENP6 confirm: confirmation of human SENP6 protease inhibitors; inhibition, % at 12.5 µM; recombinant SENP6, Z-RLRGG-aminoluciferin luminescence; actives 58% (n = 6,200); AID 488915; shares compounds with SENP7 block
SENP7 conf: human SENP7 inhibition, confirmed; shares compounds with SENP7 block; recombinant SENP7, Z-RLRGG-aminoluciferin luminescence, 40 min; inhibition, % at 12.5 µM; actives 69% (n = 6,200); AID 488917
Casp3 SENP sel: caspase-3 inhibition (SENP selectivity assay). shares compounds with SENP7 block. inhibition, % at 12.5 µM. AID 488918. actives 60% (n = 6,200). purified caspase-3, Z-DEVD-aminoluciferin luminescence, 60 min;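 active = mean inhibition above about 50%, limit read from the data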
Luc interf: counter-screen for SENP inhibitors: luminescence interference; actives 39% (n = 6,200); inhibition, % at 12.5 µM; Pre-incubated SENP8/Z-RLRGG-aminoluciferin, luciferase luminescence interference; shares compounds with SENP7 block;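 active = mean inhibition above about 50% when retested at one dose, limit read from the data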
A number is an active result; – = inactive; · = no result shown.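 The calls were made as follows, unless noted: active = mean inhibition above about 50% in the one-dose retest (limit read from the data); inactive = the rest.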

SMILES	SENP6 inh	SENP8 block-1	SENP8 block-2	SENP7 block	SENP1 inh	Apaf-1 inh	SENP8 conf	SENP6 confirm	SENP7 conf	Casp3 SENP sel	Luc interf
OCCN1CCN(c2nccn3ccnc23)CC1	·	·	–	·	–	·	·	·	·	·	·
CCC(=O)Nc1ccc(OCc2nc3ccccc3s2)cc1	–	76	–	75	–	–	–	80	96	75	–
COc1ccc(-c2cc(=Nc3ccc(C(=O)O)cc3)c3cc(C)ccc3o2)cc1	66	79	–	89	–	–	–	81	93	84	64
CCOc1ccc(Cl)cc1-c1cc(C(=O)NC(C)C)[nH]n1	·	·	–	·	–	·	·	·	·	·	·
COc1cccc(C(NC(C)=O)c2nc(-c3ccc(F)cc3OC)cs2)c1 (centres undefined)	·	·	–	·	–	·	·	·	·	·	·
COc1ccc(S(=O)(=O)N2CCC(C(=O)N[C@@H](C)C(=O)NCc3ccco3)CC2)cc1	·	·	–	·	–	·	·	·	·	·	·
Cc1cccc(/C=C2\CCC(=C3SCCCS3)C2=O)c1	91	93	–	92	–	–	–	–	–	–	–
CC(C)c1cc(Cn2c3ccccc3c(=O)n2C(C)CBr)on1 (centres undefined)	·	·	–	·	–	·	·	·	·	·	·
Clc1ccc(/C=N/NC2=Nc3cccc4cccc2c34)cc1	–	–	–	–	–	–	·	·	·	·	·
COc1ccc(NC(=O)Nc2ccccc2C(N)=O)cc1	95.7	90.7	–	96.2	–	–	–	94.7	102.1	97.8	88.7
O=C(CCc1ccccc1)c1ccc2c(c1)OCCCO2	57.9	–	–	–	–	–	–	–	76.3	–	–
O=C(c1cc(-c2ccc(Cl)cc2Cl)on1)N1CCCCCC1	73.1	55.5	–	54.4	–	–	62.5	60.4	82.4	–	–
O=C(Nc1ccc2nsnc2c1)c1ccc2c(c1)OCO2	66.7	64.9	–	78.0	–	–	–	57.2	87.7	80.0	–
CCc1ccc2oc(C(=O)Nc3cccnc3)c(C)c2c1	64	–	–	69	–	–	–	67	92	55	–
Cc1cc(NC2CCCC2)n2ncc(-c3ccccc3)c2n1	77	71	–	83	–	–	80	84	93	62	–
COc1ccc(NC(=O)c2ccc(COc3ccccc3)o2)c(OC)c1	–	–	–	–	–	–	·	·	·	·	·
O=C(Nc1ccccc1)c1sc(Cl)nc1-c1ccccc1	–	–	–	–	–	–	·	·	·	·	·
OC[C@@H]1CN(Cc2ccc3c(c2)OCO3)C[C@H](n2cnc3c(NC4CC4)ncnc32)O1	·	·	–	·	–	·	·	·	·	·	·
COc1ccc(NC(=O)c2sccc2C)cn1	–	–	–	–	–	–	·	·	·	·	·
Cc1[nH]n(C(N)=S)c(=O)c1N=Nc1ccc(S(=O)(=O)N2CCCCCC2)cc1	73	–	–	–	–	–	51	–	–	–	–
CCNC(=O)C1(C)CCCN(Cc2cc(-c3ccccc3)n(C)n2)C1 (centres undefined)	·	·	–	·	–	·	·	·	·	·	·
CCCNC(=O)C[C@@H]1C[C@H]2c3cc(NC(=O)c4ccc5c(c4)OCO5)ccc3O[C@H]2[C@@H](CO)O1	·	·	–	·	–	·	·	·	·	·	·
NC(=O)C1CCN(C2=C(Cl)C(=O)c3ccccc3C2=O)CC1	50	–	–	–	–	73	–	75	–	–	–
COc1ccc(C=Nc2ccc3[nH]ncc3c2)c(O)c1	62	–	–	–	–	–	–	–	–	–	–
Cc1cccnc1CNC(=O)C1(C)CCCN1CC(C)C (centres undefined)	·	·	–	·	–	·	·	·	·	·	·
SMILES	SENP6 inh	SENP8 block-1	SENP8 block-2	SENP7 block	SENP1 inh	Apaf-1 inh	SENP8 conf	SENP6 confirm	SENP7 conf	Casp3 SENP sel	Luc interf
CCN(CC)S(=O)(=O)c1ccc(N2CC(C(=O)NCc3ccco3)CC2=O)cc1 (centres undefined)	·	·	–	·	–	·	·	·	·	·	·
COc1ccc(NC(=O)C2CCCN(CCCc3ccccc3)C2)cc1OCC(C)C (centres undefined)	–	–	–	–	–	–	·	·	·	·	·
CCN(C(=O)COC(=O)CCC(=O)c1ccc(Cl)cc1)c1c(N)n(Cc2ccccc2)c(=O)[nH]c1=O	·	·	–	·	–	·	·	·	·	·	·
Cc1n[nH]c2ccc([N+](=O)[O-])cc2c1=O	·	·	–	·	–	·	·	·	·	·	·
N/C(=N/OC(=O)c1cccc([N+](=O)[O-])c1)c1cccc([N+](=O)[O-])c1	–	–	–	–	–	–	·	·	·	·	·
CC1=C(C(=O)N2CCCCCC2)CC(CC(=O)NCc2cccs2)C(=O)N1Cc1ccccc1 (centres undefined)	·	·	–	·	–	·	·	·	·	·	·
CCCCOC(=O)c1ccc(OC(=O)c2cccnc2)cc1	–	–	–	–	–	–	·	·	·	·	·
N/C(=N\OC(=O)c1ccccc1Cl)c1cccc([N+](=O)[O-])c1	75	67	–	90	–	–	59	60	91	59	81
Cc1ccc(N=Nc2c(N)nn(-c3ccccc3)c2N)cc1	–	–	–	–	–	–	·	·	·	·	·
Cc1ccccc1NS(=O)(=O)c1ccc(C(=O)N2CCCC(C(F)(F)F)C2)cc1 (centres undefined)	–	–	–	–	–	–	·	·	·	·	·
O=C(Nc1ccc(Cl)c(Cl)c1)c1ccccc1	89.5	83.9	–	80.0	–	–	–	78.7	95.8	56.8	–
N#C/C(=N\Nc1ccc([N+](=O)[O-])cc1)C(N)=S	98	91	47	92	–	–	97	98	102	97	90
COc1cccc(C(=O)Nc2nnc(-c3cccs3)s2)c1	53	–	–	53	–	–	–	–	–	–	–
Cc1ccsc1C(=O)NNC(=O)c1ccccc1F	–	–	–	58	–	–	–	–	76	83	56
O=C(Nc1cnc2ccccn2c1=O)c1ccc(Cl)cc1Cl	66	–	–	69	–	–	57	59	76	82	–
O=C1c2ccccc2C(=O)C12OC2c1cccc2ccccc12 (centres undefined)	87	53	93	–	–	94	72	88	78	–	–
CCOc1ccc(/C=C2\SC(=S)N(NS(=O)(=O)c3ccccc3)C2=O)cc1OC	–	–	–	–	–	–	·	·	·	·	·
C/C(=N/NC(=O)CCc1ccccc1)c1ccc2c(c1)OCO2	–	–	–	–	–	–	·	·	·	·	·
